Data as given in ChEMBL document CHEMBL3393022, “Ligand-induced conformational change of Plasmodium falciparum AMA1 detected using 19F NMR” (J Med Chem, 2014).
Active and inactive are the calls of the source. No cut-off for these calls is given here. Residues, ends and D or L forms follow the SMILES beside them.

Legend:
[1] = target: T1, Apical membrane antigen 1 (Plasmodium falciparum (isolate 3D7)) (UniProt Q7KQK5); assay: Binding affinity to Plasmodium falciparum 3D7 5F-Trp-tagged AMA1 F367W mutant assessed as decrease in the W367 line width at 1 and 3 mM by 19F-NMR spectroscopy in presence of R1/RON2L
T1 sequence (whole entry): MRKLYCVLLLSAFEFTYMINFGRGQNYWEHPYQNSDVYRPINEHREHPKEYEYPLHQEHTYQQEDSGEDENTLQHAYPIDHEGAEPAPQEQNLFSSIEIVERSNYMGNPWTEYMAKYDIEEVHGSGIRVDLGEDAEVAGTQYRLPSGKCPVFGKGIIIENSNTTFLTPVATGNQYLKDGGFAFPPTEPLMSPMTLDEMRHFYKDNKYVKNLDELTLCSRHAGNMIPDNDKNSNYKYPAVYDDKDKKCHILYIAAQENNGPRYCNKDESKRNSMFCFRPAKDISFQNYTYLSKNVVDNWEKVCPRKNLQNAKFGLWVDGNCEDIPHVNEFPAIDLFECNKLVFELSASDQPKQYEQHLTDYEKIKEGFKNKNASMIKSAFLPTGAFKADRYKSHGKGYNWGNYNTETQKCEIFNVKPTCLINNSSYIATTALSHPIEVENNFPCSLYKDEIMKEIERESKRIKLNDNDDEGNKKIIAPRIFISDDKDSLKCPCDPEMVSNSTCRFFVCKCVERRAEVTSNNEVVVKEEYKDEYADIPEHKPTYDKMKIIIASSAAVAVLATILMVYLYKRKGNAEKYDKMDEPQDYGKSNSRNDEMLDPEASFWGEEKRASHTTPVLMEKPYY
Procedure, shortened: (§1)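 5F-Trp-labelled 3D7 PfAMA1(108–434) F367W from E. coli BL21(DE3), induced with 1 mM IPTG for 3 h after glyphosate/Phe/Tyr/5F-Trp, refolded and purified into 20 mM phosphate pH 7.4. Small-molecule ligands were added from 100 mM stocks in H2O, ethanol or DMSO to 1 and 3 mM. 19F spectra: 2K scans, 8K complex points, 150 ppm sweep width, under 40 min, compared with free protein.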

[2] = target: T1, Apical membrane antigen 1 (Plasmodium falciparum (isolate 3D7)); assay: Binding affinity to Plasmodium falciparum 3D7 5F-Trp-tagged AMA1 assessed as downfield shifts of W110 peak by 19F-NMR spectroscopy in presence of R1/RON2L
[3] = target: T1, Apical membrane antigen 1 (Plasmodium falciparum (isolate 3D7)); assay: Binding affinity to Plasmodium falciparum 3D7 5F-Trp-tagged AMA1 F367W mutant at 1 and 3 mM by 19F-NMR spectroscopy in presence of R1/RON2L; procedure, shortened: as §1
[4] = target: T2, Apical membrane antigen 1 (Plasmodium falciparum (isolate 3D7), UniProt Q7KQK5); assay: Binding affinity to Plasmodium falciparum 3D7 AMA1 (108 to 434) expressed in Escherichia coli BL21(DE3) by SPR analysis
T2 sequence (Q7KQK5 whole entry): T1 sequence (whole entry)
Procedure, shortened: (§2)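 SPR at 25 °C in PBS–0.1% Tween, flow 30 μL/min, with AMA1 immobilised on a GLC chip. Peptides were injected for 8 min at 50–3.125 nM, with 800 s dissociation. A lane without AMA1 and buffer or DMSO signals were subtracted. Regeneration used 0.85% phosphoric acid.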

[5] = target: Apical membrane antigen 1 (Plasmodium falciparum (isolate 3D7), UniProt Q7KQK5); assay: Binding affinity to Plasmodium falciparum 3D7 AMA1 373W insertion mutant expressed in Escherichia coli BL21(DE3) by SPR analysis; procedure, shortened: as §2
[6] = target: Apical membrane antigen 1 (Plasmodium falciparum (isolate 3D7), UniProt Q7KQK5, F367W); assay: Binding affinity to Plasmodium falciparum 3D7 AMA1 F367W mutant expressed in Escherichia coli BL21(DE3) at 1 and 3 mM by SPR analysis

Cc1nc(N)sc1-c1ccc(N)cc1
Activity [1]: Dose-dependent effect
Activity [2]: Dose-dependent effect

Nc1cc(N)cc(-c2nc3ccccc3[nH]2)c1
Activity [1]: inactive
Activity [3]: Active
Activity [2]: Active

CC[C@H](C)[C@H](NC(=O)[C@H](CCC(N)=O)NC(=O)[C@H](CCC(N)=O)NC(=O)[C@@H]1CCCN1C(=O)[C@@H]1CCCN1C(=O)[C@H](CO)NC(=O)[C@H](CCSC)NC(=O)[C@H](CCCNC(=N)N)NC(=O)[C@@H](NC(=O)[C@@H](NC(=O)[C@H](Cc1ccccc1)NC(=O)[C@@H](N)CS)[C@@H](C)O)[C@@H](C)O)C(=O)N[C@@H](CS)C(=O)O (H-CFTTRMSPPQQIC-OH)
Kd [4]: 40000 nM
Activity [2]: Active

H-VFAEFLPLFSKFGSRMHILK-OH
Kd [4]: 23 nM
Kd [5]: 50 nM
Kd [6]: 20 nM
Activity [2]: Active

Nc1ccc2nc(N3CCCCC3)[nH]c2c1
Activity [1]: inactive
Activity [3]: Active
Activity [2]: Dose-dependent effect
